The values below come from ChEMBL document CHEMBL3102784, “Salicylanilide diethyl phosphates: synthesis, antimicrobial activity and cytotoxicity” (Bioorg Med Chem, 2014).

Type in all cases: functional
The test system of experiment [1] is Mycobacterium tuberculosis. The experiment can be described thus: Antimycobacterial activity against isoniazid, rifamycin and streptomycin-resistant Mycobacterium tuberculosis 9449/2006 after 14 days. Conditions: 9449/2006, 336 h. In short, it runs like this:
(§1)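 Drug-resistant M. tuberculosis strains (MDR, one XDR), inoculum dilution 10^3. MIC by micromethod in Šula's semisynthetic medium at 37 °C, compounds in DMSO, concentration series as for the drug-susceptible strain. Read after 14 and 21 days.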

The subject of experiment [2] is Mycobacterium tuberculosis. Put plainly: Antimycobacterial activity against isoniazid, rifamycin, streptomycin, ethambutol, clofazimine, ofloxacin, gentamicin and amikacin-resistant Mycobacterium tuberculosis Praha 131 after 21 days. Conditions: Praha 131, 504 h. Summed up:
as §1

The test system of experiment [3] is Mycobacterium tuberculosis. The experiment can be described thus: Antimycobacterial activity against isoniazid, rifamycin, streptomycin, ethambutol and ofloxacin, clofazimine-resistant Mycobacterium tuberculosis Praha 4 after 21 days. Conditions: Praha 4, 504 h. Summed up: as §1
In experiment [4] the test system is Mycobacterium tuberculosis. Put plainly: Antimycobacterial activity against isoniazid, rifamycin, streptomycin, ethambutol and ofloxacin, clofazimine-resistant Mycobacterium tuberculosis Praha 4 after 14 days. Conditions: Praha 4, 336 h. Summed up: as §1
Experiment [5] concerns Mycobacterium tuberculosis. The experiment can be described thus: Antimycobacterial activity against isoniazid, rifamycin, streptomycin, ethambutol, clofazimine, ofloxacin, gentamicin and amikacin-resistant Mycobacterium tuberculosis Praha 131 after 14 days. Conditions: Praha 131, 336 h. Summed up: as §1
Experiment [6] has as its system Mycobacterium tuberculosis. The experiment can be described thus: Antimycobacterial activity against isoniazid, rifampicin, rifabutin, streptomycin and ethambutol-resistant Mycobacterium tuberculosis 234/2005 after 21 days. Conditions: 234/2005, 504 h. Summed up:
as §1

The subject of experiment [7] is Mycobacterium tuberculosis. The experiment can be described thus: Antimycobacterial activity against isoniazid, rifamycin and streptomycin-resistant Mycobacterium tuberculosis 9449/2006 after 21 days. Conditions: 9449/2006, 504 h. In short, it runs like this: as §1
The subject of experiment [8] is Mycobacterium tuberculosis. The experiment can be described thus: Antimycobacterial activity against isoniazid, rifampicin, rifabutin, streptomycin and ethambutol-resistant Mycobacterium tuberculosis 234/2005 after 14 days. Conditions: 234/2005, 336 h. Summed up:
as §1

Experiment [9] has as its system Mycobacterium tuberculosis. The experiment can be described thus: Antimycobacterial activity against isoniazid, rifamycin, streptomycin, ethambutol and clofazimine-resistant Mycobacterium tuberculosis Praha 1 after 21 days. Conditions: Praha 1, 504 h. Summed up: as §1
Experiment [10] has as its system Mycobacterium tuberculosis. Put plainly: Antimycobacterial activity against isoniazid, rifamycin, streptomycin, ethambutol and clofazimine-resistant Mycobacterium tuberculosis Praha 1 after 14 days. Conditions: Praha 1, 336 h. In short, it runs like this: as §1

SMILES strings stand for the structures. ≈ marks a conversion by molar mass, not a printed value.

As to `CCOP(=O)(OCC)Oc1cc(Cl)ccc1C(=O)Nc1ccc(C(F)(F)F)cc1`, the minimal inhibitory concentration (MIC) in experiment [1], in experiment [2], in experiment [3], in [4], in experiment [5] and in experiment [6] was 1 µM (≈ 0.452 µg/mL) in each case. For the same compound, the MIC in [7], in experiment [8], in experiment [9] and in experiment [10] was 1 µM (≈ 0.452 µg/mL) throughout.
Turning to `CCOP(=O)(OCC)Oc1ccc(Br)cc1C(=O)Nc1ccc(Cl)c(Cl)c1`, the MIC in [1], in [2], in [3], in experiment [4], in experiment [5] and in [6] was 1 µM (≈ 0.497 µg/mL) in each case. Also, the MIC in [7], in experiment [8], in experiment [9] and in experiment [10] was 1 µM (≈ 0.497 µg/mL) each time.
On to `CCOP(=O)(OCC)Oc1ccc(Br)cc1C(=O)Nc1ccc(C(F)(F)F)cc1`, for which the MIC in [1], in experiment [2], in [3], in [4], in [5] and in [6] was 1 µM (≈ 0.496 µg/mL) each time. Moreover, the MIC in [7], in [8], in [9] and in experiment [10] was 1 µM (≈ 0.496 µg/mL) throughout.
As to `CCOP(=O)(OCC)Oc1ccc(Cl)cc1C(=O)Nc1ccc(Cl)c(Cl)c1`, the MIC in experiment [1], in experiment [2], in experiment [3], in experiment [4], in [5] and in [6] was 1 µM (≈ 0.453 µg/mL) each time. Also, the MIC in [7], in [8], in [9] and in [10] was 1 µM (≈ 0.453 µg/mL) in each case.
For `CCOP(=O)(OCC)Oc1ccc(Cl)cc1C(=O)Nc1ccc(C(F)(F)F)cc1`, the MIC in experiment [1], in experiment [2], in experiment [3], in [4], in experiment [5] and in experiment [6] was 1 µM (≈ 0.452 µg/mL) throughout. Also, the MIC in experiment [7], in experiment [8], in [9] and in experiment [10] was 1 µM (≈ 0.452 µg/mL) in each case.
For `NNC(=O)c1ccncc1` [ISONIAZID], the MIC in experiment [1], in [2], in [3], in experiment [4], in [5] and in experiment [6] was 16 µM (≈ 2.19 µg/mL) throughout. Also, the MIC in [7], in experiment [8], in experiment [9] and in experiment [10] was 16 µM (≈ 2.19 µg/mL) throughout.

For orientation: MIC means the lowest concentration found to suppress growth.
